Source: PubChem BioAssay
MEKK2wt PB1 HTS: raises or lowers MEK5 binding to wildtype human MEKK2 PB1 domain; 1.1% of 290,000 active; binding response (% of control), % at 10 µM; bead flow cytometry, Alexa488-MEK5 binding to MEKK2 WT; actives lie on both sides; in the data active = binding response below about 67% or above about 130%
MEKK2mut PB1 HTS: signal of MEK5 binding to mutant human MEKK2 PB1 domain | bead flow cytometry, Alexa488-MEK5 binding to MEKK2 mutant | percent response, % at 10 µM | 0.35% of 290,000 active | AID 1530; in the data active = percent response above about 24%, passing the limit was not always enough
MEKK3 PB1 HTS: MEKK3-MEK5 PB1 interaction, increase or decrease; 1.4% of 290,000 active; Q99759; binding response (% of control), % at 10 µM; bead-based flow cytometry, Alexa488-MEK5 binding to MEKK3; actives lie on both sides; 0 = blocked by unlabeled MEK5, 100 = vehicle; AID 1529;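 active = binding response more than 3 SD above or below the average of its plate-row segment, actives on both sides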;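 also: Alexa488 bead fluorescence after subtracting the streptavidin-only scavenger bead signal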
Target sequence (Q99759 whole entry, looked up): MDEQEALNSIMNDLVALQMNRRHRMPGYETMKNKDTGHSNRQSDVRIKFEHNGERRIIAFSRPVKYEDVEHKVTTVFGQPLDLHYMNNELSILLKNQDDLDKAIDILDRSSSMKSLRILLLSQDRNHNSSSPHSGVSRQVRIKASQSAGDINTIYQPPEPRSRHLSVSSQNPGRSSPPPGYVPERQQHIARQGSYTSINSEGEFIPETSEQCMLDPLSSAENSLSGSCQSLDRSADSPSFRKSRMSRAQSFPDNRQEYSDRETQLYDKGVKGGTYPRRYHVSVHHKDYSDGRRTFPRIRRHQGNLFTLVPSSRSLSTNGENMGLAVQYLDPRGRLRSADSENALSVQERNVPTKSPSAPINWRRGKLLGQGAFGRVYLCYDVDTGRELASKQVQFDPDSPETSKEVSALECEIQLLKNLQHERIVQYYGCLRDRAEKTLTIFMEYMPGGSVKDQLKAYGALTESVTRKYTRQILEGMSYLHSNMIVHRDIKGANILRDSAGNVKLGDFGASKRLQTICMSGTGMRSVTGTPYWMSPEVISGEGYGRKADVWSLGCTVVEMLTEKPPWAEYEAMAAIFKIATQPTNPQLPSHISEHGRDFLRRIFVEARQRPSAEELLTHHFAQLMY
Lipid droplet: modulators of hepatic lipid droplet formation; AML12 mouse hepatocytes, oleate lipid droplets, BODIPY imaging; AID 1656; 0.4% of 240,000 active; inhibition, % at 6.5 µM;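 active = lipid droplet intensity inhibited by at least 50%, with more than 500 cells counted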
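Assay system: AML12 hepatocytes (mouse) / Also added: 100 µM oleic acid challenge / Times: overnight treatment with compound plus oleate / Detection: high-content imaging of BODIPY-stained droplets and DAPI nuclei / Evaluation: % inhibition of lipid droplet signal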
MEKK2wt confirm: raises or lowers MEK5 binding to wildtype human MEKK2, retest. binding response (% of control), % at 10 µM. bead flow cytometry, Alexa488-MEK5 binding to MEKK2 WT; actives lie on both sides. shares compounds with MEKK3 PB1 HTS. 2.4% of 5,900 active; in the data active = binding response below about 16% or above about 210%; inactive = in between
MEKK2mut confirm: signal of MEK5 binding to mutant human MEKK2, retest | 2% of 5,900 active | bead flow cytometry, Alexa488-MEK5 binding to MEKK2 mutant | shares compounds with MEKK3 PB1 HTS | percent response, % at 10 µM; in the data active = percent response mostly above about 71%, no sharp cut-off; inactive = mostly below about 38%;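 also: higher means compound restores mutant binding toward wildtype level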
MEKK3 confirm: MEKK3-MEK5 PB1 inhibition, single concentration confirmation; shares compounds with MEKK3 PB1 HTS; bead flow cytometry, Alexa488-MEK5 binding to MEKK3; hits give low values; binding response (% of control), % at 10 µM; 1.8% of 5,900 active; AID 1894;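 active = binding response below 72% of control, or above a set upper limit, though filed actives all read lower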;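 also: 100% = DMSO only wells and 0% = binding blocked by excess unlabeled MEK5; lower values mean stronger disruption of MEK5 binding to MEKK3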
Active calls of the source: *; / = no result given; [ ] = dose if it differs, or a comment. Hits are enriched below; roughly 2.6% of the tested compounds scored in any of these assays.

SMILES	MEKK2wt PB1 HTS	MEKK2mut PB1 HTS	MEKK3 PB1 HTS	Lipid droplet	MEKK2wt confirm	MEKK2mut confirm	MEKK3 confirm
COC(=O)C1=C(C(=O)OC)C(c2ccc(OC)c(OC)c2)c2sc(=O)[nH]c2S1 (stereo not drawn)	60*[inhibitor]	-17	55*[inhibitor]	29	90	-8	90
COCCNC(=O)CN(c1cc(Cl)ccc1OC)S(=O)(=O)c1ccc(C)c([N+](=O)[O-])c1	104	0	128*	-5	12*[inhibitor]	-29	71*
COc1ccc(CN(CCc2ccccc2)Cc2ccccc2)cc1OC	109	10	104	-8	/	/	/
Cc1nn(CC2CC2)c(=O)n1-c1ccc(F)cc1	115	3	129*	4	100	0	100
CCOC(=O)c1cc2c(s1)-c1c(C)cccc1OC2	105	1	105	/	/	/	/
C=Cc1c(C)c2cc3[nH]c(cc4nc(cc5nc(cc1[nH]2)C(C)=C5CCC(=O)O)C(CCC(=O)O)=C4C)c(C)c3C=C	60*[inhibitor]	-8	88	/	69	-13	98
O=c1cc(NS(=O)(=O)c2ccccc2)nc(SCc2ccc(Cl)cc2)[nH]1	105	1	129*	6	98	-9	99
CCOC(=O)N1CCN(c2c(N3CCN(c4ccccc4F)CC3)c(=O)c2=O)CC1	82	-5	72*[inhibitor]	-11	75	-23	70*
O=C(O)c1ccc(-c2nnc(-c3ccccc3)o2)cc1	98	4	98	/	/	/	/
CC(=O)N[C@H]1[C@H](Oc2ccc3c(c2)CCC2C3CC[C@]3(C)C(=O)CCC23)O[C@H](CO)[C@@H](O)[C@@H]1O (stereo partly drawn)	108	5	105	5	/	/	/
COCCNc1nnc(SCC(=O)Nc2sc3c(c2C(=O)c2ccccc2)CCCC3)s1	106	0	131*	11	99	-4	102
CN1CCC(=O)N([C@H](CSc2ccccc2)Cc2ccccc2)CC1	98	7	102	/	/	/	/
COc1ccc(OC)c(NC(=O)CC2SC(=Nc3ccc(F)cc3)N(CCC3=CCCCC3)C2=O)c1 (stereo not drawn)	102	0	139*	0	81	-44	83
Cc1ccc(C)c(OCCCNCc2ccccc2)c1	129	9	107	1	/	/	/
Cc1cc(C2=NNC(=NCCc3ccccc3)SC2)c(C)n1-c1c(C)n(C)n(-c2ccccc2)c1=O	50	-11	50*[inhibitor]	-1	94	-5	93
CC(C)(C)N=C1C([N+](=O)[O-])=CC=C2C1=NC1(CCCCC1)N2O	107	4	104	-1	/	/	/
CC(C)CC(=O)NC(=S)Nc1nc(-c2ccc(Cl)cc2)cs1	104	0	155*	-2	102	0	100
O=C(NCCCc1ccccn1)C1CCC(=O)N(Cc2cccc(F)c2)C1 (stereo not drawn)	106	4	106	4	/	/	/
COc1ccc(-c2cc(-c3nnc(COC(=O)CC4CCCC4)o3)c3ccccc3n2)cc1OC	93	0	135*	-14	95	-9	99
Cc1nn(-c2ccccc2)c(Cl)c1C(=O)NCCCCNC(=O)c1c(C)nn(-c2ccccc2)c1Cl	108	14	106	16	/	/	/
CC(=O)c1ccc(OCCCC(=O)Nc2cccc(-c3nn[nH]n3)c2)cc1	97	-7	101	-1	/	/	/
C=CCN1c2ccccc2[C@]23C[C@@H](C(=O)OC)N(C(=O)c4ccco4)C2=NC(C(=O)OC)=C(C(=O)OC)[C@H]13	145*	2	128*	-10	95	-9	97
CC(C)[C@H]1CN=C2N(C[C@H](C)NC(=O)CCC3CCCCC3)[C@H](Cc3ccc(O)cc3)CN21	112	11	112	-1	/	/	/
COc1cc2nc(Nc3ccc(F)cc3)nc(N)c2cc1OC	133	22	105	-5	/	/	/
O=C(NCc1ccccc1Br)c1ccc2c(c1)OCCO2	102	1	105	3	/	/	/
SMILES	MEKK2wt PB1 HTS	MEKK2mut PB1 HTS	MEKK3 PB1 HTS	Lipid droplet	MEKK2wt confirm	MEKK2mut confirm	MEKK3 confirm
Cc1ccccc1Cn1c(=O)n(C)c(=O)c2sccc21	100	1	98	-15	/	/	/
c1ccc(-c2cc3c(nn2)CCc2nonc2-3)cc1	80	-23	72*[inhibitor]	18	93	-6	88
CC1(CCc2ccc3c(c2)OCO3)NC(=O)c2ccccc2N1 (stereo not drawn)	111	3	110	-16	/	/	/
Cc1ccc(CNC(=O)c2nnn(CC(=O)Nc3cccc(C)c3C)c2N)cc1	101	1	101	-1	/	/	/
COc1ccc(Cl)cc1NC(=O)NCC1CCN(C(=O)OC(C)(C)C)CC1	118	28	128*	-12	100	-10	98
COc1cc(/C=C\C(=O)NCc2ccc3[nH]c(C)cc3c2)cc(OC)c1OC	103	8	107	6	/	/	/
CC[C@H](C)NC(=O)CCCCCn1c(=S)[nH]c2c([nH]c3ccc(OC)cc32)c1=O	118	5	138*	6	97	-3	102
O=C(O)C(c1ccccc1)N1C(=O)/C(=C\c2ccc(-c3ccccc3Cl)o2)SC1=S (stereo not drawn)	90	-8	97	-2	/	/	/
Cn1c(-c2ccc(C(C)(C)C)cc2)n[nH]c1=S	92	-9	81*[inhibitor]	-1	111	9	105
Cc1cc(NCc2ccco2)n2ncnc2n1	104	-1	103	18	/	/	/
C#CCOCCOCCOCCNc1nc(N2CCN(C(=O)[C@H](CCC(=O)O)n3cc(C(N)CO)nn3)CC2)nc(N2CCN(C(=O)[C@H](Cc3cc4ccccc4[nH]3)n3cc(C(N)[C@H](C)CC)nn3)CC2)n1 (stereo partly drawn)	156*	27	103	-2	275*	110*	114
CC(=O)c1ccc(NC(=S)NNC(=O)c2ccccc2[N+](=O)[O-])cc1	102	-2	101	9	/	/	/
CC(NC(=O)c1ccccc1)C(c1cccs1)N1CCOCC1 (stereo not drawn)	109	5	105	3	/	/	/
O=C(NCCc1ccccc1F)C1CCC(=O)N(Cc2ccc(Cl)cc2)C1 (stereo not drawn)	93	-2	94	-10	/	/	/
CCC1SC(CC)C(=O)N(CC(=O)Nc2ccc3c(c2)OCO3)C1=O (stereo not drawn)	102	0	133*	4	109	3	102
CC1(C)CC2(CCCN(C(=S)Nc3ccccc3)C2)CCO1 (stereo not drawn)	121	24	128*	6	103	-5	104
COc1ccc(NC(=O)c2cccc(OC(=S)N3CCOCC3)c2)cc1	99	-1	97	10	/	/	/
CCOC(=O)c1ccc(NC(=O)CN2C(=O)CSCC2=O)cc1	103	0	132*	-10	96	-2	93
CCN(CC)c1ccc(/C=C/C(=O)c2ccc(Br)cc2)cc1	344*	431*	111	-1	82	-40	87
COc1cccc(NC(=O)C(=O)N/N=C(\C)CC(=O)Nc2ccc(NC(C)=O)cc2)c1	102	2	99	-2	/	/	/
